The values below come from ChEMBL document CHEMBL2413033, “Design and synthesis of novel series of 5-HT6 receptor ligands having indole, a central aromatic core and 1-amino-4 methyl piperazine as a positive ionizable group” (Bioorg Med Chem, 2013).

Holding throughout (format): functional, cell-based
In assay [1] the target is T1, 5-hydroxytryptamine receptor 6 (Homo sapiens, UniProt P50406). Nature of the assay: Antagonist activity at human recombinant 5HT6 receptor expressed in HEK293 cells assessed as inhibition of 5HT-induced cAMP accumulation at 10 uM pretreated for 10 mins before 5HT addition measured after 1 hr relative to control. A digest of the protocol:
(§1)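 Cells kept at 37 °C under 5% CO2/95% air were suspended in PBS with 2 mM IBMX. They were pretreated with compound (or not) for 10 min, then stimulated with 5-HT for 30 min. HTRF cAMP detection used d2-labelled cAMP and cryptate-labelled anti-cAMP antibody, 1 h at room temperature. Read-out was excitation 314 nm, emission 668 and 620 nm. Results are percent inhibition versus untreated controls.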

The target in assay [2] is 5-hydroxytryptamine receptor 7 (Homo sapiens) (UniProt P34969). Briefly: Antagonist activity at human recombinant 5HT7 receptor expressed in HEK293 cells assessed as inhibition of 5HT-induced cAMP accumulation at 10 uM pretreated for 10 mins before 5HT addition measured after 1 hr relative to control. A digest of the protocol:
as §1

The target of assay [3] is T1, 5-hydroxytryptamine receptor 6. Nature of the assay: Antagonist activity at human recombinant 5HT6 receptor expressed in HEK293 cells assessed as inhibition of 5HT-induced cAMP accumulation pretreated for 10 mins before 5HT addition measured after 1 hr. In a few lines:
as §1
(cAMP levels reflect the balance of adenylyl cyclase and phosphodiesterase activity.)

The target of assay [4] is 5-hydroxytryptamine receptor 4 (Homo sapiens) (UniProt Q13639). Briefly: Antagonist activity at human recombinant 5HT4 receptor expressed in HEK293 cells assessed as inhibition of 5HT-induced cAMP accumulation at 10 uM pretreated for 10 mins before 5HT addition measured after 1 hr relative to control. A digest of the protocol:
as §1

T1 sequence (P50406 whole entry): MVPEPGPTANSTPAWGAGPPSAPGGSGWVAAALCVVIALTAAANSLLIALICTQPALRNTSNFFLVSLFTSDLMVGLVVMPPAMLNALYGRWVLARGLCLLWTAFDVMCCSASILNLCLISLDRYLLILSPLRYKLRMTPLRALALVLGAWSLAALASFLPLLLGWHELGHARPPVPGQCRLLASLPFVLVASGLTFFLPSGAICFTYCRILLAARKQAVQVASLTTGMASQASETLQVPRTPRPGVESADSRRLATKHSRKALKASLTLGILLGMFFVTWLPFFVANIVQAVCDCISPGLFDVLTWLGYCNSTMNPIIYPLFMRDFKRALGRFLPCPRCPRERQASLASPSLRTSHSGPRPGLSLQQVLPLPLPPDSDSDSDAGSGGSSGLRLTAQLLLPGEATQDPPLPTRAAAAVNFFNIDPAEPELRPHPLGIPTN
5-hydroxytryptamine receptor 4 (Homo sapiens), sequence (Q13639 whole entry): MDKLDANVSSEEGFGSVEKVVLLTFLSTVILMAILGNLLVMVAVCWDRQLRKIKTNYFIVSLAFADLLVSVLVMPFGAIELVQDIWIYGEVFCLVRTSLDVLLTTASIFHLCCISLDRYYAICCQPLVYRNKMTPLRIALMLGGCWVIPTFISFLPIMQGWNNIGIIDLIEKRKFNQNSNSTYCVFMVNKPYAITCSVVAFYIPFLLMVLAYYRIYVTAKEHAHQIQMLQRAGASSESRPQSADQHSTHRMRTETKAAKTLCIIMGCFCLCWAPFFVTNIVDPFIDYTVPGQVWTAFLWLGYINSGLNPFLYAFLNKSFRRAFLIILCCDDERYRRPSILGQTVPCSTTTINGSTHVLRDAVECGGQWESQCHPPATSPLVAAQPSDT
5-hydroxytryptamine receptor 7 (Homo sapiens), sequence (P34969 whole entry): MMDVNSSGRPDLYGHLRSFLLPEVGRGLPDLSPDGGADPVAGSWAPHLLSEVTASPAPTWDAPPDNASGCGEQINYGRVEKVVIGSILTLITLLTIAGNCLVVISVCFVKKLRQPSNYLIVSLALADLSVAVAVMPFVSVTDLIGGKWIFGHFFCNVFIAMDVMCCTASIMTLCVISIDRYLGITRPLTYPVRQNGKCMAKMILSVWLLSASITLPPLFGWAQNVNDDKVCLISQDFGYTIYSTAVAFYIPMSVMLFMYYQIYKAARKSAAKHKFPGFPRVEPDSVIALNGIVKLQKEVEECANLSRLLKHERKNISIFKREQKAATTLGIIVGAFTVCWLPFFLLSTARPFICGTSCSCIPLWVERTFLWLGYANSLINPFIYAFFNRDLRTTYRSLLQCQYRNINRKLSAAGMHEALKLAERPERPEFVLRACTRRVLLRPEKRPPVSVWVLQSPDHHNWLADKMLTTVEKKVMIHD

Take `COc1ccc(S(=O)(=O)n2c(-c3ccccc3)c(/C=N/N3CCN(C)CC3)c3ccccc32)cc1`: in assay [1], the inhibition (commonly the change of the read-out against control, counted positive when it falls) is 31.2%.

Turning to `Cc1c(/C=N/N2CCN(C)CC2)c2ccccc2n1S(=O)(=O)c1cccc2c(N(C)C)cccc12`, the inhibition in assay [1] is 9.5%.

In the case of `Cc1c(/C=N/N2CCN(C)CC2)c2ccccc2n1S(=O)(=O)c1ccc(F)cc1`, the inhibition in assay [2] was determined as 12.3%; in assay [1], 71.7%; in assay [4] it was 83%. For the same molecule, the IC50 (as a rule, the point on the concentration scale where inhibition reaches its midpoint) in assay [3] came out at 4740 nM.

As for `CN1CCN(/N=C/c2c(-c3ccccc3)n(S(=O)(=O)c3ccccc3)c3ccccc23)CC1`, the inhibition in assay [2] was 34.6%; in assay [1], 83.5%; in assay [4] it was 79.9%. In addition, the IC50 in assay [3] was determined as 1800 nM.

Regarding `COc1ccc(NS(=O)(=O)c2ccc(I)cc2)cc1N1CCN(C)CC1`, the results for the inhibition in assay [2] and in assay [4] were 5% and 5.8%, respectively.

Take `CN1CCN(/N=C/c2c(-c3ccccc3)n(S(=O)(=O)c3cccc4ccccc34)c3ccccc23)CC1`: the inhibition in assay [2] is 5%; in assay [1], 54%; in assay [4] it was 9.4%. For the same molecule, the IC50 in assay [3] is 6600 nM.

On to `CN1CCN(/N=C/c2c(-c3ccccc3)n(S(=O)(=O)c3ccc(I)cc3)c3ccccc23)CC1`, for which the inhibition in assay [1] was 24.3%.

`Cc1c(/C=N/N2CCN(C)CC2)c2ccccc2n1S(=O)(=O)c1ccc(-c2ccc(Cl)cc2)cc1`: in assay [1], the inhibition turned out to be 0.1%.

With `CN1CCN(/N=C/c2c(-c3ccccc3)n(S(=O)(=O)c3ccc4ccccc4c3)c3ccccc23)CC1`, the inhibition in assay [1] amounted to 39.6%.

For `Cc1c(/C=N/N2CCN(C)CC2)c2ccccc2n1S(=O)(=O)c1ccc(Cl)c2nonc12`, in assay [1], the inhibition turned out to be 27.2%.

As to `CCCCN(CCCC)c1cccc2c(S(=O)(=O)n3c(C)c(/C=N/N4CCN(C)CC4)c4ccccc43)cccc12`, the inhibition in assay [1] was found to be 44.6%.

As to `CN1CCN(/N=C/c2c(-c3ccccc3)n(S(=O)(=O)Cc3ccccc3)c3ccccc23)CC1`, the inhibition in assay [1] worked out at 36.5%.

Turning to `COc1cc(C)c(Cl)cc1S(=O)(=O)n1c(C)c(/C=N/N2CCN(C)CC2)c2ccccc21`, the inhibition in assay [2] came out at 18.4%; in assay [1], 88.6%; in assay [4], 17.9%. Moreover, the IC50 in assay [3] came out at 2400 nM.

Turning to `Cc1ccc(S(=O)(=O)n2c(-c3ccccc3)c(/C=N/N3CCN(C)CC3)c3ccccc32)cc1`, in assay [1], the inhibition stood at 33.2%.

Turning to `Cc1c(C)c(S(=O)(=O)n2c(-c3ccccc3)c(/C=N/N3CCN(C)CC3)c3ccccc32)c(C)c2c1OC(C)(C)CC2`, the inhibition in assay [1] was 20.6%.

For `Cc1c(C)c(S(=O)(=O)n2c(-c3ccccc3)c(/C=N/N3CCN(C)CC3)c3ccccc32)c(C)c2c1OC(C)(C)C2`, the inhibition in assay [1] was found to be 22.4%.

With `CCCCc1ccc(S(=O)(=O)n2c(-c3ccccc3)c(/C=N/N3CCN(C)CC3)c3ccccc32)cc1`, the inhibition in assay [1] is 14.3%.

For the molecule `CN1CCN(/N=C/c2c(-c3ccccc3)n(S(=O)(=O)c3cccc4c(N(C)C)cccc34)c3ccccc23)CC1`, the values for the inhibition in assay [2], in assay [1] and in assay [4] were 42.2%, 85.3% and 65%, respectively. Further, in assay [3], the IC50 is 1400 nM.

Take `Cc1ccc(S(=O)(=O)n2c(C)c(/C=N/N3CCN(C)CC3)c3ccccc32)cc1`: the inhibition in assay [1] amounted to 49.1%.

Regarding `CC(C)c1ccc(S(=O)(=O)n2c(-c3ccccc3)c(/C=N/N3CCN(C)CC3)c3ccccc32)cc1`, the inhibition in assay [1] amounted to 35.4%.

Take `COc1cc(C)c(Cl)cc1S(=O)(=O)n1c(-c2ccccc2)c(/C=N/N2CCN(C)CC2)c2ccccc21`: the inhibition in assay [2] amounted to 72.8%; in assay [1], 55.3%; in assay [4], 13%. Also, the IC50 in assay [3] is 7400 nM.

For the molecule `CN1CCN(/N=C/c2c(-c3ccccc3)n(S(=O)(=O)c3ccc(F)cc3)c3ccccc23)CC1`, the inhibition in assay [2] stood at 28.5%; in assay [1], 74.2%; in assay [4] it was 37.3%. For the same molecule, the IC50 in assay [3] worked out at 2900 nM.

Turning to `Cc1c(/C=N/N2CCN(C)CC2)c2ccccc2n1S(=O)(=O)c1ccc2ccccc2c1`, the inhibition in assay [2] worked out at 17.1%; in assay [1], 78.9%; in assay [4] it was 92.2%. Moreover, the IC50 in assay [3] was determined as 2040 nM.

As to `Cc1c(/C=N/N2CCN(C)CC2)c2ccccc2n1S(=O)(=O)c1ccc(-c2ccccc2)cc1`, the inhibition in assay [1] was determined as 15.1%.

As to `Cc1c(/C=N/N2CCN(C)CC2)c2ccccc2n1S(=O)(=O)c1ccc(I)cc1`, the inhibition in assay [1] came out at 13.5%.

On to `Cc1c(/C=N/N2CCN(C)CC2)c2ccccc2n1S(=O)(=O)c1ccc(/N=N/c2ccc(N(C)C)cc2)cc1`, for which the inhibition in assay [1] is 16.1%.

For the molecule `CCCCN(CCCC)c1cccc2c(S(=O)(=O)n3c(-c4ccccc4)c(/C=N/N4CCN(C)CC4)c4ccccc43)cccc12`, the inhibition in assay [1] amounted to 21.8%.

For `CCc1ccc2ccccc2c1S(=O)(=O)n1c(C)c(/C=N/N2CCN(C)CC2)c2ccccc21`, the inhibition in assay [1] is 12.2%.

Consider `Cc1c(/C=N/N2CCN(C)CC2)c2ccccc2n1S(=O)(=O)c1ccc([N+](=O)[O-])cc1`, for which the inhibition in assay [1] stood at 52.4%.

With `CC1CCN(CC[C@H]2CCCN2S(=O)(=O)c2cccc(O)c2)CC1`, the inhibition in assay [2] was 104%.

Regarding `CN1CCN(/N=C/c2c(-c3ccccc3)n(S(=O)(=O)c3cn(C)cn3)c3ccccc23)CC1`, the values for the inhibition in assay [2], in assay [1] and in assay [4] were 46.4%, 67.4% and 31.1%, respectively. Also, the IC50 in assay [3] was 3600 nM.

Turning to `CN1CCN(/N=C/c2c(-c3ccccc3)n(S(=O)(=O)c3ccc(Cl)cc3)c3ccccc23)CC1`, the inhibition in assay [1] stood at 30.5%.

For the molecule `CN1CCN(/N=C/c2c(-c3ccccc3)n(S(=O)(=O)c3ccc(OC(F)(F)F)cc3)c3ccccc23)CC1`, the inhibition in assay [1] was 38.7%.
